Screens (PubChem)
PLCb3 inh: PLC-beta3 (human) inhibition, primary screen; Purified PLC-beta3, fluorogenic substrate, fluorescence; hit rate 0.18% among 370,000; AID 720704; inhibition, % at 12.2 µM; in the data active means inhibition above about 11%
DDE Tn6 FP inh: DD(E)-Tn6 binding inhibition, primary FP screen; AID 720509; hit rate 0.21% among 370,000; Fibrin DD(E) TRITC-Tn6 fluorescence polarization displacement; P02675; inhibition, % at 8.3 µM;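 active means inhibition above a per-campaign cutoff: mean of compounds within control limits plus 3 SD, cut at about 15% in these data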
PLC-gamma1 inh: blocks human PLC-gamma1 enzyme activity. purified PLC-gamma1, fluorogenic substrate, fluorescence. inhibition, % at 12.2 µM. hit rate 0.84% among 370,000. AID 720700; in the data active means inhibition above about 9.5%
KLK7 zymogen act: proKLK7 (human) activation, primary screen; purified proKLK7, EDANS-DABCYL substrate fluorescence; 100% is mature enzyme control, 0% vehicle; activation, % at 7 µM; hit rate 0.9% among 370,000;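 active means activation above the mean of all tested compounds plus 3 SD, computed per campaign excluding outliers beyond control limits, cut at about 13% in these data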
Target sequence (P49862 whole entry, looked up): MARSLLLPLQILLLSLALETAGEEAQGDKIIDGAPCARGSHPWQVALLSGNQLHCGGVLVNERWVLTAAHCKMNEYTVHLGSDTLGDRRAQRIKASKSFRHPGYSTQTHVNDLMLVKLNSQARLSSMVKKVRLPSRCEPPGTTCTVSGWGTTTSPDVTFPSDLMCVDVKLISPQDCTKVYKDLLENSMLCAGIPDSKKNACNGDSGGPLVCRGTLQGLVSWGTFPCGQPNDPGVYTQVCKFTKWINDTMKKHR
DDE Tn7 FP inh: DD(E)-Tn7 binding inhibition, primary FP screen; P02675; FP displacement of FITC-Tn7 peptide from fibrin DD(E); 0% = median of compound wells per plate; inhibition, % at 8.3 µM; hit rate 0.13% among 370,000; AID 720508;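 active means inhibition above the mean of compounds falling within the control limits plus 3 SD of them, cut at about 14% in these data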
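Assay system: Human clot-derived fibrin DD(E) complex | Buffer or medium: Tris/NaCl/CaCl2 buffer, pH 7.8 | Repeats: One replicate per compound | Benchmarks: Aha-Tn7 high control | Measure: % inhibition scaled between sample-field median and high-control FP | Schedule: 10 min plus 3 h, room temperature | Signal: Fluorescence polarization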
CendR NRP1 mod: modulators of CendR peptide binding to human neuropilin-1. hit rate 0.85% among 360,000. FAM-RPARPAR peptide binding to NRP-1, fluorescence polarization. inhibition, % at 25 µM;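 active means inhibition or corrected inhibition above about 18%, plus a signal ratio from 0.5 to 1.5, limit read from the data, passing the limit was not always enough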
Numbers stand for hits; – = inactive; · = no result given. A selection: hits, their analogues and other compounds. The true share with any hit is near 3%.

SMILES	PLCb3 inh	DDE Tn6 FP inh	PLC-gamma1 inh	KLK7 zymogen act	DDE Tn7 FP inh	CendR NRP1 mod
Cc1noc(C)c1S(=O)(=O)Nc1ccc2c(c1)C(=O)N([C@H](C)CO)C[C@H](C)[C@@H](CN(C)C(=O)NC(C)C)O2	–	–	–	–	–	–
Cc1ccc(NC(=S)N2CCN(Cc3ccccc3)CC2)cc1	–	–	–	–	–	26
C=CCNC(=O)c1cnn(-c2ccccc2)c1-c1ccccc1	–	–	–	–	–	26
Cc1[nH]c(=O)c(C#N)c(C)c1Cl	–	–	–	–	–	26
COC(=O)[C@]12C[C@H](CC(=O)NCc3cccc(C(F)(F)F)c3)C(=O)N(CCC3=CCCCC3)C1=C[C@H](C1CCCC1)O[C@@H]2C	–	–	–	–	–	·
CCOc1ccc(-n2c(SC/C=C/c3ccccc3)nnc2-c2ccco2)cc1	–	–	–	–	–	·
CCNS(=O)(=O)c1ccc(CCC(N)=O)cc1	–	–	–	–	–	–
O=C(OCc1cn(Cc2c(F)cccc2F)nn1)N1CCOCC1	–	–	–	–	–	·
O=C(OC12CCCN(C1)/C(=C/c1ccncc1)C2)c1ccco1 (stereo unspecified)	–	–	–	–	–	·
c1ccc(CCN2CCN=C2Nc2ccccc2)cc1	–	–	–	–	–	–
C=C(CC[C@@H](O)C(C)(C)O)[C@H]1CC[C@]2(C)[C@@H]1CCC1[C@@]3(C)CCC(=O)C(C)(C)C3CC[C@]12C (stereo partly specified)	–	–	–	–	–	28
C[C@@]12CCC=C[C@H]1[C@H](c1ccc(C(F)(F)F)cc1)N(Cc1ccccc1)C2=O	–	–	–	–	–	26
CN(C)c1ccc(N=Cc2nc(-c3ccccc3)oc2OC(=O)c2cccc(Cl)c2)cc1	–	–	–	–	–	28
CC(=O)NC(=O)c1cnn(-c2ccccc2)c1N	–	–	–	–	–	36
CCOC(=O)N1CCN(C(=O)CNC(=O)c2ccc(Br)cc2)CC1	–	–	–	–	–	27
Oc1ccc2oc3c(c2c1)CCCC3	–	–	–	–	–	28
COc1ccc(C(=O)Nc2ccc(C(=O)OCC(=O)c3cccc4ccccc34)cc2)cc1	–	–	–	–	–	32
Cc1cccc(CN2C(=O)N/C(=C/c3ccc(C)s3)C2=O)c1	–	–	–	–	–	–
CC(C)C[C@H]1COc2cc(NCc3ccc(Cl)c(Cl)c3)ccc2S(=O)(=O)N1	–	–	–	–	–	·
c1ccc(Cn2nnc3ccccc32)cc1	–	–	–	–	–	–
Cc1cc(C)cc(OCCNC(=O)C(C)N2C(=O)c3ccccc3C2=O)c1 (stereo unspecified)	–	–	–	–	–	22
Cc1ccccc1C(=O)N(C)[C@H]1C[C@H]2c3[nH]c4c(-c5ccc6c(c5)OCO6)cccc4c3CCN2C[C@H]1[C@H](C)O	–	–	–	–	–	·
COc1ccc(/C(C)=N\NC(=O)c2ccco2)cc1	–	–	–	–	–	·
CN(C)/C(=N\S(=O)(=O)c1ccccc1)c1ccccc1	–	–	–	–	–	27
C[C@H]1NC(=O)[C@@]2(C)[C@@H](c3ccccc3)[C@H]3COc4ccccc4[C@@H]3N2C1=O	–	–	–	–	–	25
SMILES	PLCb3 inh	DDE Tn6 FP inh	PLC-gamma1 inh	KLK7 zymogen act	DDE Tn7 FP inh	CendR NRP1 mod
CCCCNC(=O)C[C@@H]1C(=O)N(Cc2ccc(OC)cc2)/C2=C/CCCCC[C@@]21C(=O)OCC	–	–	–	–	–	·
Cn1nc([N+](=O)[O-])nc1S(C)(=O)=O	–	–	47	–	–	–
C[C@@H]1CN([C@H](C)CO)C(=O)CCCn2nncc2CO[C@@H]1CN(C)C(=O)CCC(F)(F)F	–	–	–	–	–	27
CCN1C(=O)/C(=C2/Sc3ccccc3N2CC)SC1=S	–	–	–	–	–	48.4
COc1ccccc1NC(=S)NNC(=O)c1ccccc1Br	–	–	–	–	–	21
Cc1ccc(NC2=CC(=O)CCC2)cc1C	–	–	–	–	–	46
Cn1nc(-c2ccc(N3CCOCC3)c(NS(=O)(=O)c3ccc(Cl)cc3)c2)c2ccccc2c1=O	–	–	–	–	–	26
O=C(NCCO)C1(C(=O)C2CC2)CC(c2ccccc2C(F)(F)F)=NO1 (stereo unspecified)	–	–	–	–	–	·
CC1CC(C)CN(c2nc(NCc3ccco3)nc(N)c2[N+](=O)[O-])C1 (stereo unspecified)	–	–	–	–	–	–
COc1c2c(c3c(c1OC)c(=O)c1ccccc1n3C)OCO2	–	–	–	–	–	26
Cc1ccc(-n2c(SCC(=O)Nc3ccc(Oc4ccccc4)cc3)nnc2-c2ccco2)cc1	–	–	–	–	–	·
O=C(CSc1nnc(-c2ccccc2)n1-c1ccc(Cl)cc1)NN=Cc1c[nH]c2ccccc12	–	–	–	–	–	·
Cn1ccc2ccc(-c3ccc4c(c3)[C@]3(CCC[C@@H](OCc5ccccc5)[C@@H]3NC(=O)CCc3ccccc3)C(=O)N4Cc3ccccc3)cc21	–	–	–	–	–	·
COc1ccc(CN(C)C(=O)CCNS(=O)(=O)c2ccccc2)c(OC)c1	–	–	–	–	–	29
CC(C)CN1CN2CCc3ccccc3C2CS1(=O)=O (stereo unspecified)	–	–	–	–	–	·
CC(=O)NC1CCCCN(C(C)C)C1=O (stereo unspecified)	–	–	–	–	–	·
Cc1nc(SCC(=O)NCC2CCCO2)c2c3c(sc2n1)CCCC3 (stereo unspecified)	–	–	–	–	–	30
O=C(Nc1ccc(Cl)c([N+](=O)[O-])c1)c1cnccn1	–	–	–	–	–	–
COc1ccc(-n2c(SCC(=O)NNC(=S)Nc3ccccc3)nc3ccccc3c2=O)cc1	–	–	–	–	–	·
Nc1nnc(CCCCCCCCCCc2nnc(N)s2)s1	–	–	–	–	–	–
CCOC(=O)Oc1ccc2c(=O)c(Oc3cccc(C)c3)coc2c1	–	–	–	75.9	–	–
Cn1c(C(O)c2ccc(Br)cc2)nc(Cl)c1Cl (stereo unspecified)	–	–	–	–	–	–
Cc1ccccc1Nc1nc(N)nc(COC(=O)CC2CC3CCC2C3)n1 (stereo unspecified)	–	–	–	–	–	27
COC(=O)[C@]12C[C@H](CC(=O)N3CCN(C(=O)C4CC4)CC3)C(=O)N(Cc3ccco3)C1=C[C@H](C(C)C)O[C@@H]2C1CC1	–	–	–	–	–	·
CN(C)c1ncnc2c1ncn2C1CCCO1 (stereo unspecified)	–	–	–	–	–	26.2
Cc1cc(S(=O)(=O)NC2CCCCC2)ccc1OCC(=O)N1CCOCC1	·	·	·	·	·	27
N#Cc1ccc(COC(=O)c2cnc(Cl)c(Cl)c2)cc1	–	–	–	–	–	25
